Bioassay records deposited in PubChem BioAssay by Johns Hopkins Ion Channel Center.
MrgX1 antagonist – blocks BAM8-22 activation of human MrgX1 receptor. MRGX1-HEK293 calcium flux, Fluo-4, BAM8-22 antagonism; stronger effect = lower value. actives 1.3% (n = 310,000). B-score at 10 µM;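 active = calcium-response B-score plate-corrected more than 3 library SD below zero, starting fluorescence within 5 deviations, no agonist response on first addition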;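 note: peak minus trough fluorescence over baseline after final BAM8-22 challenge near maximal dose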
Target sequence (Q96LB2 whole entry, looked up): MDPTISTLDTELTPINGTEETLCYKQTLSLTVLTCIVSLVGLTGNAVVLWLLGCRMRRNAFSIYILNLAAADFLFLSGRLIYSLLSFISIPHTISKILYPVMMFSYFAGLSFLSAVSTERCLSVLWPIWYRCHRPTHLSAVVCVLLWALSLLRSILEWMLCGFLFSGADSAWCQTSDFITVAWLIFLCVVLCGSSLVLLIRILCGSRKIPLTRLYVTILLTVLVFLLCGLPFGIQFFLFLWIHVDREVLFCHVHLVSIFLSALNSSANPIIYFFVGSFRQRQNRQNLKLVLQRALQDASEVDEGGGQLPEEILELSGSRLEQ
RGS4 act – RGS4 potentiation or activation | HEK293 M3R/inducible RGS4, carbachol calcium flux Fluo4; stronger effect = lower value | B-score at 10 µM | actives 0.92% (n = 310,000) | AID 463111;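 active = B-score of the integrated calcium signal more than 4 SD below the library mean, with starting fluorescence not abnormally high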;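 note: negative B-score means reduced calcium response which marks RGS4 activation or potentiation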
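test system = M3R-expressing HEK293 line, RGS4 induced by doxycycline | probe or stimulus = carbachol at ECmax as muscarinic agonist stimulus | timing = dye loading 30 min 37 °C, buffer rest 30 min RT | signal = calcium dye Fluo4 fluorescence | evaluation = B score from integrated fluorescence ratio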
Kir21 inh – blocks the mouse Kir2.1 inward-rectifier potassium channel; P35561; HEK293-Kir2.1, FluxOR thallium flux fluorescence; stronger effect = lower value; B-score at 10 µM; actives 0.85% (n = 310,000); AID 1672;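 active = fluorescence ratio B-score at or below minus 3 SD of library scores, with starting-brightness B-score within 2 SD, cut at about -4.2 in these data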;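 note: channel flux triggered by added potassium and thallium sulfate stimulus; B-score of peak minus minimum fluorescence over baseline after thallium stimulus; more negative B-score means stronger Kir2.1 block with less thallium influx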
RGS4 inh – inhibitors of human RGS4; P49798; HEK293 M3R/RGS4 inducible, Fluo-4 calcium flux; stronger effect = higher value; triggered by carbachol at its EC20; B-score at 10 µM; actives 0.45% (n = 310,000); AID 463165;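 active = B-score, a plate-corrected calcium signal, over three deviations above library mean, with baseline fluorescence within five deviations of library mean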;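 note: RGS4 expression induced by doxycycline in cells with stable M3 receptor; B-score is computed from the integrated fluorescence ratio over baseline after carbachol; higher B-score means a larger calcium signal and so more RGS4 inhibition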
Target sequence (P49798 whole entry, looked up): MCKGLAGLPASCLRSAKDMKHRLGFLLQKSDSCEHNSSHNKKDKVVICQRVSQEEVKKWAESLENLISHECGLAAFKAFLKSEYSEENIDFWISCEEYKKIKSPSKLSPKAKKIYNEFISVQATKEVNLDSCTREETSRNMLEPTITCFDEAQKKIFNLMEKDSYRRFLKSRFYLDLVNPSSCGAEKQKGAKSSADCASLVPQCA
MrgX1 ag – agonists of human MrgX1 receptor. MrgX1-HEK293 cells, Fluo-4 calcium fluorescence, agonist mode; stronger effect = higher value. B-score at 10 µM. actives 0.44% (n = 310,000). AID 588627;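 active = calcium response B-score plate-corrected fluorescence ratio at least 3 library SD, with starting fluorescence B-score inside 5 SD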
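Material – MrgX1-expressing HEK293 cells · Input – 15,000 cells seeded per well · Dosing – compound as first of three additions · Times – overnight seeding, then 1 h dark dye loading · Measured by – kinetic Fluo-4 NW fluorescence of intracellular calcium · Read-out – B-scored fluorescence response ratio · Benchmarks – positive and negative control wells on each plate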
MrgX1 allo act – human MrgX1 positive allosteric modulation, primary screen. B-score at 10 µM. MrgX1-HEK293, Fluo-4 calcium flux, FDSS; stronger effect = higher value. actives 0.63% (n = 310,000). Q96LB2. AID 588675;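 active = plate-corrected calcium response at least 3 library SD above typical, normal starting fluorescence, not activating the receptor alone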;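 note: compound read alongside a low EC10 to EC30 dose of BAM8-22 agonist; peak minus trough fluorescence over baseline measured at the second addition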
RGS4 inh valid – RGS4 inhibitor validation | shares compounds with RGS4 inh | HEK293 M3R/RGS4, carbachol calcium Fluo-4 fluorescence; carbachol added at its EC20; 0 = buffer wells, 100 = carbachol control | calcium response, % at 10 µM | actives 65% (n = 1,700) | AID 492999;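 active = duplicate-averaged calcium response above the buffer-only control mean plus 5 SD of those controls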;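 note: integrated fluorescence ratio F max minus min over baseline F0; higher response in RGS4-induced cells means RGS4 inhibition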
M3R Ca ctr – counter-screen for RGS4 inhibitors: effect in non-induced cells. shares compounds with RGS4 inh. HEK293 M3R non-induced, carbachol calcium Fluo-4; submaximal (EC20) carbachol stimulus; buffer wells 0%, carbachol control wells 100%. activity (percent), % at 10 µM. actives 20% (n = 1,900). AID 493000; call rule not given here;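 note: RGS4 induction absent so cells express M3R without RGS4; higher means more calcium signal and flags a non-specific hit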
M3R basal Ca ctr – second counter-screen for RGS4 inhibitors: non-induced cells without carbachol; calcium response (agonist-mode artifact), % at 10 µM; HEK293 M3R/RGS4 non-induced, Fluo-4 calcium, no carbachol; normalised: buffer wells 0%, carbachol wells 100%; AID 493001; shares compounds with RGS4 inh; actives 22% (n = 1,900);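 active = duplicate-averaged calcium rise in uninduced cells above buffer wells' mean plus 5 SD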
Active calls of the source: *. Shown are actives, neighbours in structure and some others; about 4.1% of the full set was active somewhere.

Screening O=C1c2nccnc2C(=O)N1c1ccc(C(F)(F)F)cc1 returned MrgX1 antagonist inactive, RGS4 act inactive, Kir21 inh 1.42, RGS4 inh inactive, MrgX1 ag inactive and MrgX1 allo act inactive.
`COc1cnc(-c2ccccn2)nc1Oc1ccc(Cl)c2ccccc12` gave MrgX1 antagonist inactive, RGS4 act inactive, Kir21 inh 1.28, RGS4 inh 10.4*, MrgX1 ag inactive, MrgX1 allo act inactive, RGS4 inh valid 16.5%*, M3R Ca ctr inactive and M3R basal Ca ctr inactive.
COc1nc(Nc2cccc(C)c2)nc(N2CCCCC2)n1 was read as MrgX1 antagonist inactive, RGS4 act inactive, Kir21 inh 0.34, RGS4 inh inactive, MrgX1 ag inactive, MrgX1 allo act inactive, RGS4 inh valid inactive, M3R Ca ctr inactive and M3R basal Ca ctr inactive.
Screening COc1ccc(Nc2nnc(-c3ccccc3)c3ccccc23)cc1C(=O)N1CCCCC1 returned MrgX1 antagonist inactive, RGS4 act inactive, Kir21 inh -1.23, RGS4 inh 5*, MrgX1 ag inactive, MrgX1 allo act inactive, RGS4 inh valid 148.0%*, M3R Ca ctr 88.0%* and M3R basal Ca ctr inactive.
O=C(CCCC(=O)Nc1cccnc1)Nc1cccnc1 was read as MrgX1 antagonist inactive, RGS4 act inactive, Kir21 inh 0.05, RGS4 inh inactive, MrgX1 ag inactive and MrgX1 allo act inactive.
Screening Cc1cc(C)n(-c2cc(C(C)(C)C)nc3c(-c4ccccc4)cnn23)n1 returned MrgX1 antagonist inactive, RGS4 act inactive, Kir21 inh -0.65, RGS4 inh inactive, MrgX1 ag inactive, MrgX1 allo act inactive, M3R Ca ctr 32.5%* and M3R basal Ca ctr inactive.
Screening COc1cc(NS(=O)(=O)c2ccc(Nc3nc(-c4cccc([N+](=O)[O-])c4)cs3)cc2)nc(OC)n1 returned MrgX1 antagonist inactive, RGS4 act inactive, Kir21 inh -0.27, RGS4 inh inactive, MrgX1 ag inactive, MrgX1 allo act inactive, M3R Ca ctr 29.5%* and M3R basal Ca ctr inactive.
For CCOc1ccc(-c2c(C(=O)N/N=C/c3cccc(Br)c3)nnn2-c2nonc2N)cc1 the results were MrgX1 antagonist inactive, RGS4 act inactive, Kir21 inh -0.37, RGS4 inh inactive, MrgX1 ag inactive, MrgX1 allo act inactive, RGS4 inh valid inactive, M3R Ca ctr inactive and M3R basal Ca ctr 8.0%*.
`Cc1cc2cc(C)c(NCCNC(=O)c3cccc(F)c3)nc2cc1C` gave MrgX1 antagonist inactive, RGS4 act inactive, Kir21 inh 0.03, RGS4 inh 5.3*, MrgX1 ag inactive, MrgX1 allo act inactive, RGS4 inh valid inactive, M3R Ca ctr inactive and M3R basal Ca ctr inactive.
Screening Oc1ccc(/C=C/c2cc(O)cc(O)c2)cc1 returned MrgX1 antagonist inactive, RGS4 act inactive, Kir21 inh 0.32, RGS4 inh inactive, MrgX1 ag inactive and MrgX1 allo act inactive.
Screening O=C(CCCn1c(=O)c2sccc2n(CC(=O)NCc2ccco2)c1=O)NCc1ccco1 returned MrgX1 antagonist inactive, RGS4 act inactive, Kir21 inh 0.28, RGS4 inh inactive, MrgX1 ag inactive and MrgX1 allo act inactive.
Screening O=C1C(=O)N(CCO)C(c2ccc(Br)cc2)/C1=C(\O)c1ccccc1 (centres undefined) returned MrgX1 antagonist inactive, RGS4 act inactive, Kir21 inh 0.24, RGS4 inh inactive, MrgX1 ag inactive and MrgX1 allo act inactive.
